T cell HTS: T cell immune modulators affecting CD8 T cell-vesicle binding | response (vesicle binding), % at 7 µM | AID 2052 | 2C CD8+ T cell-vesicle binding, flow cytometry; stronger effect = lower value | 330,000 tested, 0.068% active;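 active = response, share of CD8 T cells binding vesicles, and their 90th percentile fluorescence all below set limits, cut at about 80% in these data, passing the limit was not always enough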;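 also: values below 100% mean blocked vesicle binding to the CD8+ T cells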
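Test system: purified 2C TCR transgenic mouse naive CD8+ T cells. Probe or stimulus: QL9-peptide-loaded Drosophila micro-vesicles bearing Ld, ICAM-1 and B7-1. Incubation: binding step 1.5 h, 37 °C, antibody labelling 20 min, ice. Measured by: flow cytometry of vesicle-bound cells.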
ALR H2O2 inh: blocks human ALR sulfhydryl oxidase activity; 290,000 tested, 3.8% active; purified ALR, DTT oxidation, H2O2 HRP-luminol luminescence; inhibition, % (concentration not given with the values); AID 485317;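 active = mean replicate inhibition above about 79%, with every replicate also reaching it, limit read from the data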
Target sequence (P55789 whole entry, looked up): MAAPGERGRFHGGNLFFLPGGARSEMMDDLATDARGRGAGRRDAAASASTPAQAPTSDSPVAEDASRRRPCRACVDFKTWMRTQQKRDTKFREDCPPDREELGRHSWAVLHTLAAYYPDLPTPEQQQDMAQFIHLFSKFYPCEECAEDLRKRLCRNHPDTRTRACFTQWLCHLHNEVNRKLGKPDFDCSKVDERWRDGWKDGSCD
Glyco luc inh: blocks N-linked glycosylation in D54 reporter cells; 360,000 tested, 0.23% active; D54 ERlucT glycosylation luciferase reporter, 24 h; percent of 100 nM tunicamycin response; reporter increase, % at 12.5 µM;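 active = mean luciferase reporter signal, scaled so untreated is 0 and the glycosylation-blocking control 100, at or above a set limit in every replicate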;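 also: luciferase carries N-glycosylation sites so blocking glycosylation raises the light; 0% = median of neutral control wells and 100% = median of 100 nM tunicamycin wells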
* = called active by the depositor; i = inactive; . = not tested or not shown. The entries come from a sample that favours hits as a whole.

SMILES | T cell HTS | ALR H2O2 inh | Glyco luc inh
Cc1ccc(C(C)C)c(OCC(=O)c2c(O)c3ccccc3oc2=O)c1 | 385 | 94* | -1
CN1CCN(c2nc3c(c(=O)[nH]c(=O)n3C)n2CCCSc2nnnn2-c2ccccc2)CC1 | 419 | -1 | 0
O=C(O)CCCC(=O)N1CCN(c2cccc(Cl)c2)CC1 | 337 | -6 | 0
Cc1ccc(-c2nc(COC(=O)C3=NN(c4ccccc4)C(=O)CC3)cs2)cc1 | 379 | 99* | 1
CCc1ccc(NC(=O)CN(N=Nc2nonc2C)c2nonc2C)cc1 | 243 | -9 | 1
COC(=O)C1CCN(CC(=O)NC(=O)Nc2ccccc2F)CC1 | 518 | -1 | -2
COc1cc(C(=O)NNC(=O)c2ccccc2Br)ccc1OCC(=O)N1CCOCC1 | 578 | 2 | 1
CC1=Nc2ccccc2/C1=C/c1c(C)[nH]c2ccccc12 | . | . | -5
Cc1cccc(NC(=O)CSc2ncnc3nc[nH]c23)c1 | 585 | 90* | 1
CC(C)OC(=O)N(C)C[C@@H]1OCc2ccccc2-c2c(n(C)c3ccccc23)C(=O)N([C@@H](C)CO)C[C@H]1C | . | . | 4
O=C1c2ccccc2NC2(CCCCC2)N1c1ccc(O)cc1 | 226 | 99* | -1
COc1ccccc1C#Cc1cnc2c(c1)C(=O)N([C@H](C)CO)C[C@@H](C)[C@@H](CN(C)C(=O)c1ccc3c(c1)OCO3)O2 | . | . | -2
CCc1nnc(NS(=O)(=O)c2ccc(NC(=O)c3ccccc3OC)cc2)s1 | 250 | 1 | 1
COc1ccc(-n2cc(-c3ccccc3)[nH]c2=S)cc1 | 242 | 85* | 1
O=C(CSCc1ccc(Cl)cc1Cl)Nc1ccccc1C(=O)Nc1ccc(C(=O)O)cc1 | 138 | 97* | 1
CCc1ccc(C(=O)COC(=O)C2CCN(c3ccc(C(F)(F)F)cn3)CC2)cc1 | 554 | 8 | -1
COc1ccccc1-c1nnc(Nc2nc3c(OC)cccc3s2)o1 | 423 | -2 | -7
O=C(CSc1ncc(-c2ccccc2)[nH]1)Nc1cccc(O)c1 | 466 | 99* | 1
Cc1ccc(-c2nc(CS(=O)(=O)CC(=O)NCCN3CCOCC3)c(C)o2)cc1 | 352 | -3 | 1
CC(=O)Nc1ccc(-n2cc(-c3ccccc3)[nH]c2=S)cc1 | 306 | 99* | 1
O=C(C1=COCCO1)N1CCN(S(=O)(=O)c2cccc(Br)c2)CC1 | i | 6 | 2
CCc1ccc(C(=O)CSc2nc(N)cc(=O)[nH]2)cc1 | 169 | . | 0
CCOc1ccc(CCNC(=O)COC(=O)CNC(=O)c2ccc(Br)o2)cc1OCC | 277 | -1 | 1
CC(=O)Oc1ccc(C(=O)Nc2cc(NC(=O)c3ccc(OC(C)=O)cc3)cc(C(=O)NC(C)(C)C)c2)cc1 | 541 | -2 | -4
CC(C)(CO)NC(=O)c1ccc2c(c1)C(=O)c1ccccc1-2 | 186 | -7 | 0
SMILES | T cell HTS | ALR H2O2 inh | Glyco luc inh
CC(CCN1CCC(n2nccc2NC(=O)c2ccccc2Cl)CC1)c1ccccc1 (configuration not stated) | 416 | -1 | .
COC(=O)c1sc(N2C(=O)C(O)=C(C(=O)c3ccc(C)o3)C2c2ccc([N+](=O)[O-])cc2)nc1C (configuration not stated) | 281 | 70 | -1
O=C(C1CCC1)N1CCN(S(=O)(=O)c2cc(F)ccc2F)CC1 | . | . | -1
O=C1c2ccccc2C(=O)N1COc1ccc(S(=O)(=O)N2CCOCC2)cc1[N+](=O)[O-] | 158 | -5 | 0
CC(NS(C)(=O)=O)C(c1cccs1)N1CCN(c2ccccc2)CC1 (configuration not stated) | . | 99* | 1
Cc1ccc2c(c1)NC(=O)[C@@]1(C)[C@@H](c3ccccc3)[C@H]3COc4ccccc4[C@@H]3N1C2=O | . | . | 36*
CC(=O)NN1C(=O)/C(=C/c2ccc(C(C)C)cc2)SC1=S | 400 | 98* | 2
C=CCn1c(SCC(=O)c2cccs2)nnc1-c1cccc(OC)c1 | 445 | 93* | -1
COc1ccc(C(=O)/C=C/Nc2ccc(S(=O)(=O)Nc3onc(C)c3C)cc2)cc1 | 418 | 97* | 0
CCn1c(=O)n(CC)c2cc(N3CCCC3)c(NC(=O)c3cccc(Cl)c3)cc21 | 177 | 71 | 7
Cc1cc(C(=O)N/N=C/c2c3ccccc3cc3ccccc23)n[nH]1 | 276 | . | 45*
COc1ccc(CCC(=O)NCCS(=O)(=O)N2CCN(c3ccc(OC)cc3)CC2)cc1 | 302 | 12 | -2
COc1ccc(CCNc2nc(-c3ccc(NC(C)=O)cc3)cs2)cc1OC | 457 | 97* | -1
O=C(N/N=C/c1sc(N2CCOCC2)nc1-c1ccccc1)c1ccccc1Cl | 335 | -3 | -5
Cc1cccc(CS(=O)(=O)c2ncc(Cl)c(C(=O)NCc3ccccc3)n2)c1 | 377 | -1 | -21
Cc1cccc(C(=O)N2CC(=O)Nc3ccc(F)cc3C2c2ccc(F)cc2)c1 (configuration not stated) | 197 | -2 | 0
COc1ccc(C)cc1NC(=O)CN1C(=O)COc2ccc(S(=O)(=O)N3CCC(C)CC3)cc21 | 224 | 1 | -3
Cc1csc(SCCn2c(N3CCN(c4ccccc4)CC3)nc3c2c(=O)[nH]c(=O)n3C)n1 | 234 | 98* | 2
COc1ccc2[nH]c3c(NCc4ccco4)ncnc3c2c1 | 487 | 98* | .
C[C@H]1O[C@@H](n2cc(F)c(=O)[nH]c2=O)[C@H](O)[C@@H]1O | 118 | 17 | 0
COCCN(C(=S)Nc1c(C)cc(C)cc1C)C(C)c1cccs1 (configuration not stated) | 241 | -2 | 5
CCc1nc2ccc(C(=O)NCCC(C)C)cn2c1N(CC)CCN(C)C | . | . | -1
CNc1nc(-c2c[nH]c3ccccc23)cs1 | 274 | . | 2
CC(C)c1ccc(NC2CCCN(C(=O)c3cccnc3)C2)cc1 (configuration not stated) | 364 | 69 | -1
COc1ccc(C(C(=O)NC2CCCCC2)N(C(=O)CCl)c2ccc(C)cc2)cc1 (configuration not stated) | 0 | -10 | 17
SMILES | T cell HTS | ALR H2O2 inh | Glyco luc inh
COc1ccc(NC(=O)CN(C)C(=O)CNC(=O)c2ccc3c(c2)OCO3)cc1 | 346 | -3 | -1
CCOc1ccc(NC(=O)Nc2cc(-c3ccccc3)sc2C(=O)OC)cc1 | 202 | -1 | 0
O=C(CSc1nncs1)Nc1ccc(N2CCCCC2)cc1 | 180 | 98* | 1
COc1ccc(OC)c(S(=O)(=O)NC(C)c2cnn(-c3ccccn3)c2C)c1 (configuration not stated) | 0 | -5 | -1
Cc1c(Cl)cccc1Nc1n[nH]c(=S)s1 | . | . | 3
Cn1c(CNc2ccc(O)cc2)nc2ccccc21 | 198 | 99* | 1
OCCCNc1c2ccccc2nc2ccccc12 | 379 | -8 | 36*
O=C(CC1(O)C(=O)Nc2ccc(Br)cc21)c1ccccc1 (configuration not stated) | . | . | 3
COc1cc(-c2nc(CN3CCCN(C(=O)c4ccco4)CC3)c(C)o2)ccc1F | 242 | -5 | 1
CCOC(=O)CNC(=O)CSc1nccn1Cc1ccco1 | 326 | 2 | 3
COc1cc(C)ccc1S(=O)(=O)NC(=O)C1(C)CCN1C(=O)Cc1ccccc1Cl (configuration not stated) | . | . | 1
C/C=C\C(=O)Nc1cccc(C2=NOC3(C2)C[C@@H](C(N)=O)N(C(=O)c2ccc(OC)cc2)C3)c1 (some centres not stated) | 691 | -10 | .
CCC(=O)Nc1ccc(Cl)c(NC(=O)c2cccnc2)c1 | 622 | -6 | -1
Cc1ccc(-c2nnc(SCC(=O)N/N=C/c3ccc(C(=O)O)cc3)n2C2CCCCC2)cc1 | 277 | -33 | -1
Cc1cc(=O)[nH]c(SCc2ccc(Cl)cc2Cl)n1 | 331 | -8 | 0
CC(C)Cn1c(-c2cccc(S(=O)(=O)N3CCOCC3)c2)n[nH]c1=S | 280 | 86* | 1
COc1ccc([N+](=O)[O-])cc1NC(=O)C(C)OC(=O)c1ccccc1C(=O)c1ccc(Cl)cc1 (configuration not stated) | 206 | -7 | 0

Bioassay records as filed in PubChem.
